Reference: ChEMBL document CHEMBL1133020, “Structure-based design, synthesis, and biological evaluation of novel pyrrolyl aryl sulfones: HIV-1 non-nucleoside reverse transcriptase inhibitors active at nanomolar concentrations” (J Med Chem, 2000)

What was measured:
MT4 [1] = experiment: Effective concentration against HIV-1 induced cytopathicity in MT-4 cells using MTT method; format: functional, cell-based; conditions: Homo sapiens
Summary of the method: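 MT-4 cells acutely infected with HIV-1; inhibition of virus-induced cytopathicity; viable cells determined by MTT; EC50 = dose (µM) giving 50% protection from cytopathicity.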

MT4 [2] = experiment: 50% cytotoxic concentration against mock-infected MT-4 cells using MTT method; format: functional; conditions: Homo sapiens
Summary of the method: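 Viability of mock-infected MT-4 cells run in parallel with the antiviral assay; viable cells counted by MTT; CC50 = dose (µM) reducing viability by 50%.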

[3] = Selectivity index, ratio of CC50 to EC50; format: functional
Summary of the method: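 Ratio of CC50 (mock-infected MT-4 viability, MTT) to EC50 (protection of MT-4 cells from HIV-1 cytopathicity, MTT).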

Row | Structure (SMILES) | EC50 (MT4 [1]) [µM] | CC50 (MT4 [2]) [µM] | Selectivity [3]
1 | CCOC(=O)c1cccn1S(=O)(=O)c1cc(Cl)ccc1-n1cccc1 | > 110 | 110 | –
2 | CCOC(=O)c1cc(CO)cn1S(=O)(=O)c1cc(Cl)ccc1N | 0.045 | 240 | 5330
3 | CCOC(=O)c1cccn1S(=O)(=O)c1cc(Cl)ccc1N | – | > 200 | > 1430
4 | CCOC(=O)c1cc(COc2ccccc2)cn1S(=O)(=O)c1cc(Cl)ccc1N | 4.1 | > 200 | > 49
5 | C=Cc1cc(C(=O)OCC)n(S(=O)(=O)c2cc(Cl)ccc2N)c1 | 0.17 | 47 | 274
6 | CCOC(=O)c1cc(C(C)O)cn1S(=O)(=O)c1cc(Cl)ccc1N (stereo unspecified) | 0.25 | 115 | 460
7 | CC(C)OC(=O)c1cc(CO)cn1S(=O)(=O)c1cc(Cl)ccc1N | 0.1 | 116 | 1160
8 | CC(C)OC(=O)c1cc(CNc2ccccc2)cn1S(=O)(=O)c1cc(Cl)ccc1N | 0.2 | 40 | 200
9 | CCOC(=O)c1cccn1S(=O)(=O)c1c(N)cccc1Cl | 72 | 180 | 2.5
10 | CCOC(=O)c1cc(C)cn1S(=O)(=O)c1cc(Cl)ccc1N | 0.09 | > 200 | > 2220
11 | CCOC(=O)c1cc(COC)cn1S(=O)(=O)c1cc(Cl)ccc1N | 0.4 | > 200 | > 500
12 | CCOC(=O)c1cc(CNc2ccccc2)cn1S(=O)(=O)c1cc(Cl)ccc1N | 3.1 | > 200 | > 55.5
13 | Cc1ccnc2c1NC(=O)c1cccnc1N2C1CC1 [NEVIRAPINE] | 0.35 | > 200 | –
